Key:
[1] = target: T1, Amyloid-beta precursor protein (Homo sapiens, UniProt P05067); experiment: Inhibition of HFIP-pretreated amyloid beta (1 to 42 residues) (unknown origin) aggregation at 1:10 protein to compound ratio after 24 hrs by ThT fluorescence assay relative to control; settings: concentration not given here
How it was run: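 A crude Aβ1-42 peptide film at 33 µM was mixed with compound at 330 µM, a 1:10 molar ratio, and aggregation was read by thioflavin-T fluorescence. Values are percent of the DMSO-only Aβ1-42 aggregation control, as the mean ± SD of two independent experiments.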

[2] = target: T1, Amyloid-beta precursor protein; experiment: Inhibition of HFIP-pretreated amyloid beta (1 to 42 residues) (unknown origin) aggregation after 24 hrs by ThT fluorescence assay
[3] = Half life in human liver microsomes; format: ADME, microsome
Liver = experiment: Drug metabolism in human liver microsomes assessed as oxidation of indole-3 position; format: ADME, microsome
[4] = Metabolic stability in human liver microsomes assessed as parent compound remaining after 1 hr; format: ADME, microsome; settings: read-out: Stability
How it was run: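 Compounds were incubated with human or mouse liver microsomes for 1 h at 37 °C. The read-out was the percentage of parent compound remaining.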

[5] = Permeability from apical to basolateral side in human Caco2 cells; format: ADME, cell-based; settings: Caco-2, read-out: permeability
How it was run: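 Apical-to-basolateral permeability was reported in cm/s. The efflux ratio was used to judge P-gp substrate status.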

T1 sequence (P05067 whole entry, the tested form may be a part): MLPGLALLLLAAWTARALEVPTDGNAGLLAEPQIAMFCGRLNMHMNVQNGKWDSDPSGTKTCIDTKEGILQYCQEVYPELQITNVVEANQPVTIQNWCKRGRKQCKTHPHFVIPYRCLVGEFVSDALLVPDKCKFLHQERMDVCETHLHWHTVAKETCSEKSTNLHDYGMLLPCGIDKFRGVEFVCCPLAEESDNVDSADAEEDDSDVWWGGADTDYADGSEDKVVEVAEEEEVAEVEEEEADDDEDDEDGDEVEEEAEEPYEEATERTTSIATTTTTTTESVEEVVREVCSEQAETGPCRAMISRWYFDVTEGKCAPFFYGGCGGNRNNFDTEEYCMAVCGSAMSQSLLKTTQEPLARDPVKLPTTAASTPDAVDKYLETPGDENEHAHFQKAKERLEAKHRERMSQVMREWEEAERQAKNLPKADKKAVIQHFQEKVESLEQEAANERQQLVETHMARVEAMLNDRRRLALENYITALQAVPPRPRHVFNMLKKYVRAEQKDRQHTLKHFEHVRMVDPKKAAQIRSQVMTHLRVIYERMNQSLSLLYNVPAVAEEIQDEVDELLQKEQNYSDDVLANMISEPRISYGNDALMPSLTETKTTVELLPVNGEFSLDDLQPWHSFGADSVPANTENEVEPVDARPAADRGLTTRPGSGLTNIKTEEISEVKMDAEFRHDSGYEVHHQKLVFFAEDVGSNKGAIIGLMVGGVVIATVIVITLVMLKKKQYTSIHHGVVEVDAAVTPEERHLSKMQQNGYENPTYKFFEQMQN

Compound | inhibition [1] [%] | IC50 [2] [µM] | also measured
Fc1cc(F)cc(Nc2ccc3cc[nH]c3n2)c1 | 60 | – | –
c1cc2ccc(NC3CCNCC3)nc2[nH]1 | 48 | – | –
c1cc2cc(Nc3ccc4cc[nH]c4c3)ccc2[nH]1 | 94 | – | –
c1cc2ncc(Nc3ccc4cc[nH]c4n3)cc2[nH]1 | 98 | 23.8 | half-life [3]: 11 min; Drug metabolism (Liver): Metabolite_Detected
c1ccc(Nc2ccc3cc[nH]c3n2)nc1 | 71 | – | –
c1cc2ccc(Nc3ccc4cc[nH]c4c3)cc2[nH]1 | 96 | – | –
c1cc2ccc(Nc3ccc4cc[nH]c4n3)cc2[nH]1 | 75 | – | –
c1cc2ccc(Nc3ccc4cc[nH]c4n3)nc2[nH]1 | 75 | – | –
c1cc2cc(Nc3ccc4cc[nH]c4n3)cnc2[nH]1 | 86 | – | –
c1cc2cc(Nc3ccc4cc[nH]c4n3)ccc2[nH]1 | 97 | – | –
Fc1ccc(Nc2ccc3cc[nH]c3n2)cc1 | 52 | – | –
Fc1cc(F)cc(Nc2cnc3cc[nH]c3c2)c1 | 52 | – | –

Further lines, with some results ahead:

inhibition [1] [%] | IC50 [2] [µM] | Compound | also measured
> 90 | – | CN1CCC(c2c[nH]c3cc(Nc4ccc5c(C6CCN(C)CC6)c[nH]c5c4)ccc23)CC1 | –
81 to 93 | 24 | FC(F)(F)c1ccc(Nc2ccc3c(C4CCNCC4)c[nH]c3c2)cn1 | –
> 90 | 26.6 | c1cc2c(C3CCNCC3)c[nH]c2cc1Nc1ccc2[nH]cc(C3CCNCC3)c2c1 | –
81 to 93 | 48 | CN1CCC(c2c[nH]c3cc(Nc4ccc(F)c(F)c4)ccc23)CC1 | –
81 to 93 | 42 | Cn1cc(C2CCNCC2)c2ccc(Nc3ccc(F)c(F)c3)cc21 | –
> 90 | – | CN1CCC(c2c[nH]c3ccc(Nc4ccc5c(C6CCNCC6)c[nH]c5n4)cc23)CC1 | remaining at 1 h [4]: 95%; Papp A→B [5]: 0.02 ×10⁻⁶ cm/s
> 90 | 17.8 | N#Cc1c[nH]c2nc(Nc3ccc4c(C5CCNCC5)c[nH]c4c3)ccc12 | –
> 90 | – | c1cc2c(C3CCNCC3)c[nH]c2cc1Nc1ccc2c(C3CCNCC3)c[nH]c2c1 | remaining at 1 h [4]: 89%; Papp A→B [5]: 0.01 ×10⁻⁶ cm/s
> 90 | 25.6 | c1cc2c(C3CCNCC3)c[nH]c2cc1Nc1ccc2c(C3CCNCC3)c[nH]c2n1 | –
81 to 93 | 25 | COc1ccc(Nc2ccc3c(C4CCN(C)CC4)c[nH]c3c2)cc1OC | –
> 90 | 15.3 | CN1CCC(c2c[nH]c3cc(Nc4ccc5[nH]cc(C6CCN(C)CC6)c5c4)ccc23)CC1 | –
81 to 93 | 24 | Fc1ccc(Nc2ccc3c(C4CCNCC4)c[nH]c3c2)cc1F | –
81 to 93 | 30 | Fc1ccc(Nc2ccc3c(C4CCNCC4)c[nH]c3n2)cc1F | –
